In ChEMBL document CHEMBL1127079, “Substituted chromenes as potent, orally active 5-lipoxygenase inhibitors” (J Med Chem, 1993):

Tests used:
[1] = Duration of action where maximum inhibition of LTB4 formation is achieved at 1 mg/kg po; type: functional, organism-based; parameters: dose 1 mg/kg; settings: Canis lupus familiaris
Outline: (§1)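 Beagle dogs (8–15 kg, fasted 16–18 h, water allowed) dosed by oral intubation as suspension in 3% cornstarch/0.33% Tween 80/5% PEG 400 in water, 5 mL/kg. Jugular blood at -1, 0, 0.25, 0.5, 1, 3, 6, 9, 24 h; 1-mL aliquots stimulated 15 min at 37 °C with A23187 100 μM plus fMLP 10 μM (final); plasma LTB4 by RIA. DA read graphically: time from maximum inhibition to 50% of maximum.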

[2] = target: T1, Polyunsaturated fatty acid 5-lipoxygenase (Homo sapiens) (UniProt P09917); assay: Ex vivo inhibition of LTB4 production by measurement of A-23187-stimulated LTB-4 production in dog blood at 1 mg/kg po.; type: functional, organism-based; parameters: dose 1 mg/kg; settings: Canis lupus familiaris, target entry is the homologue from another species
T1 sequence (whole entry): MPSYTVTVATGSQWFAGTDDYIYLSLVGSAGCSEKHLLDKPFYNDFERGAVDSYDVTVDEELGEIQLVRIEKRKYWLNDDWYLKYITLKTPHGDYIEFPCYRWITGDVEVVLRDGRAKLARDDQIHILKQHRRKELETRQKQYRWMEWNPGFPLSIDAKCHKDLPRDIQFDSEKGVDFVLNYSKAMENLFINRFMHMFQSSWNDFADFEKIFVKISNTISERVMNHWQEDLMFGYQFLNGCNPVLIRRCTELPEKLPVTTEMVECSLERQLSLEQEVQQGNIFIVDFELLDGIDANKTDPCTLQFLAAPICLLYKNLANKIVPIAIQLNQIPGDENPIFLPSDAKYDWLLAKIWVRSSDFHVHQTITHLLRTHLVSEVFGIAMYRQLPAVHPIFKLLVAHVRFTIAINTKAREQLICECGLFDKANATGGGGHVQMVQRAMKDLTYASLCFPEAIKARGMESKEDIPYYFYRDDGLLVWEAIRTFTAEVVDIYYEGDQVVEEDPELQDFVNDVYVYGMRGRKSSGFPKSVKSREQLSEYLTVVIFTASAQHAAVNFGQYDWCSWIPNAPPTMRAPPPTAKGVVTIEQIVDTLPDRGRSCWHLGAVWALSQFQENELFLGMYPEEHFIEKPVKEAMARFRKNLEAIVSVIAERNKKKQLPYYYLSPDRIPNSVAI
Outline: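 Fasted beagles (8–15 kg) dosed orally by intubation, suspension in 3% cornstarch with 0.33% Tween 80 and 5% PEG 400, 5 mL/kg. Blood at -1, 0, 0.25–24 h stimulated ex vivo with A23187 100 μM + fMLP 10 μM final, 15 min, 37 °C; plasma LTB4 by RIA; percent inhibition relative to mean predose (-1, 0 h) values.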

[3] = Duration of action where maximum inhibition of LTB4 formation is achieved at 1 mg/kg iv; type: functional, organism-based; parameters: dose 1 mg/kg; settings: Canis lupus familiaris
Outline: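 Beagle dogs (8–15 kg, fasted) given iv bolus in forearm in DMA/PEG 400 (25:75), 0.1 mL/kg. Blood at -1, 0, 0.08, 0.25, 0.5, 1, 3, 6, 9, 24 h; aliquots stimulated with A23187 100 μM + fMLP 10 μM final, 15 min, 37 °C; plasma LTB4 by RIA. DA taken graphically from maximum inhibition to 50%-of-maximum level.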

[4] = target: T1, Polyunsaturated fatty acid 5-lipoxygenase (Homo sapiens); assay: Ex vivo inhibition of LTB-4 determined by measurement of A-23187-stimulated LTB-4 production in dog blood at 1 mg/kg iv; type: functional, organism-based; parameters: dose 1 mg/kg
Outline: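 Beagles (8–15 kg, fasted 16–18 h) given iv forearm bolus in DMA/PEG 400 (25:75), 0.1 mL/kg. Jugular blood (serine/heparin) sampled -1 to 24 h; 1-mL aliquots stimulated with A23187 100 μM + fMLP 10 μM final for 15 min at 37 °C, one aliquot unstimulated. Plasma LTB4 by RIA; inhibition versus mean of -1 and 0 h predose values.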

[5] = Duration of action where maximum inhibition of LTB4 formation is achieved at 3 mg/kg po; type: functional, organism-based; parameters: dose 3 mg/kg; settings: Canis lupus familiaris; outline: as §1
[6] = system: Arachidonate 5-lipoxygenase (Canis lupus familiaris); assay: Ex vivo inhibition of LTB-4 determined by measurement of A-23187-stimulated LTB-4 production in dog blood at 3 mg/kg po; settings: target entry is the homologue from another species
[7] = target: T2, Polyunsaturated fatty acid lipoxygenase ALOX12 (Homo sapiens, UniProt P18054); assay: Inhibitory concentration against human platelet 12-lipoxygenase; type: functional
T2 sequence (P18054 whole entry): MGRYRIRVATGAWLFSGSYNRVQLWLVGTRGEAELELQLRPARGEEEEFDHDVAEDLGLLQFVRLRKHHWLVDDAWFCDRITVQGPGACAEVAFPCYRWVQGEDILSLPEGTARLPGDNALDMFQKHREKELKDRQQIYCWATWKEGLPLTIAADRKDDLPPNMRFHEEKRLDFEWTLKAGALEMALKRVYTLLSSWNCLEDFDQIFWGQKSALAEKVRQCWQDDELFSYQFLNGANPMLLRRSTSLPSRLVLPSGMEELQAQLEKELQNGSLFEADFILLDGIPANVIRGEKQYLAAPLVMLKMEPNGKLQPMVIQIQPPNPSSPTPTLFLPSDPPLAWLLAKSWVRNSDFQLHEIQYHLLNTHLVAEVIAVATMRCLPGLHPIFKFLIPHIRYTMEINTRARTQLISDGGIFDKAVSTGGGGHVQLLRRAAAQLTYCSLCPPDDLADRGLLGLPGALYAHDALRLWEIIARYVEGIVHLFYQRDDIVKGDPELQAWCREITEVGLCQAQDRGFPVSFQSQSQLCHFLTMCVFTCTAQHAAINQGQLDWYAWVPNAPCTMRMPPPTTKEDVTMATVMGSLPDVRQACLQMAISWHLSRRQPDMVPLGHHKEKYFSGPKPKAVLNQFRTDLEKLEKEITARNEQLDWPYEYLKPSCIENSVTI
Outline: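 Cytoplasmic fraction of lysed human platelets, diluted to give 50% AA conversion, preincubated with inhibitor 5 min at 37 °C in 0.1 M Tris-HCl pH 8.0 with 1 mM glutathione and 10 μM indomethacin. 1-[14C]AA added, 15 min at 37 °C; 12-HETE separated by TLC and counted.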

[8] = Duration of action is where maximum inhibition of LTB4 formation is achieved at 1 mg/kg po; type: functional, organism-based; parameters: dose 1 mg/kg; settings: Canis lupus familiaris; outline: as §1
[9] = Duration of action where maximum inhibition of LTB4 formation is achieved at 10 mg/kg po; type: functional, organism-based; parameters: dose 10 mg/kg; settings: Canis lupus familiaris; outline: as §1
[10] = system: Arachidonate 5-lipoxygenase (Canis lupus familiaris); assay: Ex vivo inhibition of LTB-4 determined by measurement of A-23187-stimulated LTB-4 production in dog blood at 10 mg/kg po; settings: target entry is the homologue from another species
[11] = target: T3, Prostaglandin G/H synthase (cyclooxygenase) (Ovis aries, UniProt P05979+P79208); assay: Inhibitory concentration against sheep seminal vesicle Prostaglandin G/H synthase; type: functional, tissue-based
T3 sequence (P05979 whole entry): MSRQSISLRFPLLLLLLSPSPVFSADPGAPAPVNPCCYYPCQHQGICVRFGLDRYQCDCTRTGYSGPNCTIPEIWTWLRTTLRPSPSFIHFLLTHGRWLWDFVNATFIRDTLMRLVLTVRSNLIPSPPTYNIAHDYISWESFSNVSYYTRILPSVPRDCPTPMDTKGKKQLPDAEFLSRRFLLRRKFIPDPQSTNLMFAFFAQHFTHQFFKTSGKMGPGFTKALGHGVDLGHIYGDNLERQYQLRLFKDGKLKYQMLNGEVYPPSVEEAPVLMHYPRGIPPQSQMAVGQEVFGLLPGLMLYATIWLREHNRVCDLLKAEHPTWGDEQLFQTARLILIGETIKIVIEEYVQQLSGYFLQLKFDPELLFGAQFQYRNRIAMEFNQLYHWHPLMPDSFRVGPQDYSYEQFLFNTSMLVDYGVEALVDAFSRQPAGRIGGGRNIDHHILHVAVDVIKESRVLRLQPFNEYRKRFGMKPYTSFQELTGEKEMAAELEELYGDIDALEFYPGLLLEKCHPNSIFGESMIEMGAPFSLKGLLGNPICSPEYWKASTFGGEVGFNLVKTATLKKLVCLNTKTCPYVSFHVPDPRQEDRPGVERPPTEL
T3 sequence (P79208 whole entry): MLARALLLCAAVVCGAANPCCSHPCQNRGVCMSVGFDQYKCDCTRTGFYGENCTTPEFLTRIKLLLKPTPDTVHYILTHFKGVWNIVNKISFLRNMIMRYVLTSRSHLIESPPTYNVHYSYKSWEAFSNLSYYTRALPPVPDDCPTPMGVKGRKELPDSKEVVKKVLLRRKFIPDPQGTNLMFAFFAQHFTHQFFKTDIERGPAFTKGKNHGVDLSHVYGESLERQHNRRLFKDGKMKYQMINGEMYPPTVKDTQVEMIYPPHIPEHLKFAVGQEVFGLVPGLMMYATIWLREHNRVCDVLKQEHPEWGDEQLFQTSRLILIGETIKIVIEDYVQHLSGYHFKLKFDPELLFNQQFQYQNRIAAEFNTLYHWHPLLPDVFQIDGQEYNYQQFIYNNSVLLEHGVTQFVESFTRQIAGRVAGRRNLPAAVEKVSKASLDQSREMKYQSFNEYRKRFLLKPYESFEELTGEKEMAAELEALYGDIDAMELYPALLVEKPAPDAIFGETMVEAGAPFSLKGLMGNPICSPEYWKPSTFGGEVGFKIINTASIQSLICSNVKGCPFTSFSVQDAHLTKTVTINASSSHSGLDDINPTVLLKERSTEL
Outline: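 Lyophilized sheep seminal vesicle microsomes as cyclooxygenase source; conversion of [14C]AA to PGE2 with compounds over a wide concentration range in 0.1 M Tris-HCl pH 8.4 (or 1% ethanol). PGs extracted into ethyl acetate, separated by TLC, PGE2 zones counted by scintillation.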

Compound	Duration [1] [h]	inhibition [2] [%]	Duration [3] [h]	inhibition [4] [%]	other results
CC1Oc2ccc(Oc3ccccc3)cc2C=C1CN(O)C(N)=O (stereo not drawn)	9	> 95	5	> 95	
NC(=O)N(O)CC1=Cc2cc(Br)ccc2OC1					Duration [9]: 3.8 h; inhibition [10]: > 95%
CNC(=O)N(O)CC1=Cc2cc(Oc3ccc(F)cc3)ccc2OC1		> 95	20	> 95	IC50 [7]: 410 nM; Duration [8]: 15 h; Duration [5]: 42 h; IC50 [11]: > 100000 nM
COc1ccc2c(c1)C=C(CN(O)C(N)=O)CO2			1.2		Duration [9]: > 6 h
CC1(C)Oc2ccc(Oc3ccccc3)cc2C=C1CN(O)C(N)=O	2.6	65			
CC(c1cc2ccccc2s1)N(O)C(N)=O (stereo not drawn) [ZILEUTON]					IC50 [7]: 55000 nM
CCCCCCOc1ccc2c(c1)C=C(CN(O)C(N)=O)CO2					Duration [5]: 2.2 h; inhibition [6]: 60%
NC(=O)N(O)CC1COc2ccc(Oc3ccccc3)cc2C1 (stereo not drawn)	4.8	> 95	7.4	> 95	

More lines, main results first:

Duration [1] [h]	inhibition [2] [%]	Duration [3] [h]	inhibition [4] [%]	Compound	other results
1	60			NC(=O)N(O)CC1=Cc2cc(-c3ccccc3)ccc2OC1	
4	> 90			NC(=O)N(O)CC1=Cc2cc(OCCCc3ccccc3)ccc2OC1	Duration [5]: > 6 h; inhibition [6]: > 95%
	> 95		> 95	NC(=O)N(O)CC1=Cc2cc(Oc3ccccc3)ccc2OC1	IC50 [7]: 640 nM; Duration [8]: 14 h; Duration [5]: 35 h
2.8	91			CC1Oc2ccc(OCc3ccccc3)cc2C=C1CN(O)C(N)=O (stereo not drawn)	
		8.1	> 95	CCCNC(=O)N(O)CC1=Cc2cc(Oc3ccccc3)ccc2OC1	
3.8	60	5.1	> 95	CCNC(=O)N(O)CC1=Cc2cc(Oc3ccccc3)ccc2OC1	
	> 95		> 95	NC(=O)N(O)CC1=Cc2cc(Oc3ccc(F)cc3)ccc2OC1	Duration [8]: 13 h
11	> 95	8.4	> 95	CNC(=O)N(O)CC1=Cc2cc(Oc3ccccc3)ccc2OC1	
	80			C=CCNC(=O)N(O)CC1=Cc2cc(Oc3ccccc3)ccc2OC1	Duration [8]: 4.2 h
	59	19	> 95	NC(=O)N(O)CC1=Cc2cc(OCc3ccccc3)ccc2OC1	Duration [8]: 5 h; Duration [9]: > 6 h; inhibition [6]: > 95%; inhibition [10]: > 95%
		3	82	NC(=O)N(O)CC1=Cc2cc(OCc3ccc(C(F)(F)F)cc3)ccc2OC1	Duration [9]: > 6 h; inhibition [10]: > 95%
